Experimental data published in ChEMBL document CHEMBL3870359, “Design and Synthesis of Novel Meta-Linked Phenylglycine Macrocyclic FVIIa Inhibitors” (ACS Med Chem Lett, 2017).

Tests used:
[1] = target: T1, Coagulation factor VII/tissue factor (Homo sapiens, UniProt P08709); assay: Inhibition of recombinant human factor-7a/TF using S2288 as substrate measured after 60 mins at 25 degC; type: protein-complex assay
Method in brief: (§1)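 Ki determined against recombinant human TF/FVIIa enzyme, each value averaged from two experiments. The assay was first run at 25 °C and later moved to 37 °C to better approximate physiological conditions.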

[2] = Half life in human liver microsomes; type: ADME
[3] = Half life in rat liver microsomes; type: ADME
[4] = target: T1, Coagulation factor VII/tissue factor; assay: Inhibition of recombinant human factor-7a/TF using S2288 as substrate measured after 60 mins at 37 degC; type: protein-complex assay; method in brief: as §1
[5] = Permeability of the compound at pH 7.4 by PAMPA; type: ADME; details: read-out: permeability
[6] = Oral bioavailability in rat; type: ADME, organism-based; details: in vivo
[7] = Anticoagulant activity in factor 7 deficient human plasma assessed as concentration required for prolongation of prothrombin time; type: functional
Method in brief: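 Clotting (prothrombin time) assay in FVII-deficient human plasma. Read-out is the compound concentration that prolongs clotting time 2-fold (EC2X, μM).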

Kallikrein-1 = Kallikrein-1 (Homo sapiens, UniProt P06870); assay: Inhibition of tissue Kallikrein-1 (unknown origin)
Sequence of Kallikrein-1 (P06870 whole entry): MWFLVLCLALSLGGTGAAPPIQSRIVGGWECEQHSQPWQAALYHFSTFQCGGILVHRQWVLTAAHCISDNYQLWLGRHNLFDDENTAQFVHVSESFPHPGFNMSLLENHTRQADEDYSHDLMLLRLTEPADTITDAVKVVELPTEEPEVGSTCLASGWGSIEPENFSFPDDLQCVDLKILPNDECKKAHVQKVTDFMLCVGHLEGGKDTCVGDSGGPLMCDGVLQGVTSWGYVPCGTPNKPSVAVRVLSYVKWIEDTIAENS

[8] = target: Vitamin K-dependent protein C (Homo sapiens, UniProt P04070); assay: Inhibition of activated protein C (unknown origin)
Sequence of Vitamin K-dependent protein C (P04070 43-197 limits assumed): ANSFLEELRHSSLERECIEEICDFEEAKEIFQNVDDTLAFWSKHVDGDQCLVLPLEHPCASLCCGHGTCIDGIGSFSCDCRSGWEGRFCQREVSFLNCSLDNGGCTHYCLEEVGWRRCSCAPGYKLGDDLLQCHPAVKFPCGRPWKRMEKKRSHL
Sequence of Vitamin K-dependent protein C (P04070 212-461 limits assumed): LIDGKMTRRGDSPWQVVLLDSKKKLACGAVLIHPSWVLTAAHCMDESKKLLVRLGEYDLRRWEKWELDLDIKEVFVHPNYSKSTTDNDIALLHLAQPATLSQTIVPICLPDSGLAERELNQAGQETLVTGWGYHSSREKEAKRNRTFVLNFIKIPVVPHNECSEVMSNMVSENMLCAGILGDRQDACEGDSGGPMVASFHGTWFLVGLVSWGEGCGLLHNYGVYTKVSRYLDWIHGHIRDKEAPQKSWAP

[9] = Permeability of the compound at pH 5.5 by PAMPA; type: ADME; details: read-out: permeability

T1 sequence (P08709 61-212 limits assumed): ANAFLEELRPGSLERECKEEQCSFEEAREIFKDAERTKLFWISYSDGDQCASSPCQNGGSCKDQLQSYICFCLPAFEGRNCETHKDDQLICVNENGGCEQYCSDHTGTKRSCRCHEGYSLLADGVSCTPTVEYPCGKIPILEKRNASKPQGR
T1 sequence (P08709 213-466 limits assumed): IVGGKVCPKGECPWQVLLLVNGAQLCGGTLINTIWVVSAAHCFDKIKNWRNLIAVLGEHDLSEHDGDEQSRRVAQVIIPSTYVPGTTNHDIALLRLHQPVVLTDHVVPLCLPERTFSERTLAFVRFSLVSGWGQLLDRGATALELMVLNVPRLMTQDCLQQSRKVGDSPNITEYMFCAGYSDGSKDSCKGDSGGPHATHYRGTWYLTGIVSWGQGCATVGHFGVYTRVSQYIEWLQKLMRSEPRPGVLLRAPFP
T1 sequence (P13726 33-295 partner limits assumed): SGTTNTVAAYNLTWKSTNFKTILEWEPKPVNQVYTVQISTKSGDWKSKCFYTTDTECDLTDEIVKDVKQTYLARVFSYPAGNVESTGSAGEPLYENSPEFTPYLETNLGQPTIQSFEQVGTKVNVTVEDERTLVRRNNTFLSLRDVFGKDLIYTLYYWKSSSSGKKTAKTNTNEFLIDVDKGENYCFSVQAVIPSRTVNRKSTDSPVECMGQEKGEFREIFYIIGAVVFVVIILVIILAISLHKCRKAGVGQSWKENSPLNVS

SMILES	Ki [1] [nM]	half-life [2] [min]	half-life [3] [min]	Ki [4] [nM]	2PT [7] [µM]	further results
COc1ccc2cc1[C@H](C)CN(C)C(=O)Nc1ccc(S(=O)(=O)C3CC3)c(c1)CN(C)C(=O)C2Nc1ccc2c(N)nccc2c1 (mixture of isomers)	47	6	6			
CN1Cc2cc(ccc2S(=O)(=O)C2CC2)NC(=O)OCc2cccc(c2)[C@@H](Nc2ccc3c(N)nccc3c2)C1=O	260					
CN1CCc2cccc(c2)[C@@H](Nc2ccc3c(N)ncc(F)c3c2)C(=O)N(C)Cc2cc(ccc2S(=O)(=O)C2CC2)NC1=O	14	5	6	200		Papp [5]: 22 ×10⁻⁶ cm/s; F ([6]; BLD = below limit of detection): Bld
COc1c(F)cc2cc1CCC(=O)Nc1ccc(S(=O)(=O)C3CC3)c(c1)CN(C)C(=O)[C@@H]2Nc1ccc2c(N)ncc(F)c2c1		14	8	410	41	
CN1Cc2cc(ccc2S(=O)(=O)C2CC2)NC(=O)CCc2cccc(c2)[C@@H](Nc2ccc3c(N)nccc3c2)C1=O	< 5			58		
C[C@@H]1CC(=O)Nc2ccc(S(=O)(=O)C3CC3)c(c2)CN(C)C(=O)[C@H](Nc2ccc3c(N)ncc(F)c3c2)c2ccc(OCC(F)F)c1c2		31	39	0.24	3.5	Ki (Kallikrein-1): 9.4 nM; Ki [8]: 39 nM
CN1Cc2cc(ccc2S(=O)(=O)C2CC2)NC(=O)N(Cc2ccccc2)CCc2cccc(c2)[C@@H](Nc2ccc3c(N)ncc(F)c3c2)C1=O	80					
CN1Cc2cc(ccc2S(=O)(=O)C2CC2)NC(=O)CCc2cc(ccc2C2CC2)[C@@H](Nc2ccc3c(N)ncc(F)c3c2)C1=O		26	5	77	26	
COc1ccc2cc1CCC(=O)Nc1ccc(S(=O)(=O)C3CC3)c(c1)CN(C)C(=O)[C@@H]2Nc1ccc2c(N)ncc(F)c2c1		14	16	18	11	Papp [5]: 54 ×10⁻⁶ cm/s; Papp [9]: 35 ×10⁻⁶ cm/s
CN1CCc2cccc(c2)[C@@H](Nc2ccc3c(N)nccc3c2)C(=O)N(C)Cc2cc(ccc2S(=O)(=O)C2CC2)NC1=O				6.3		
CN1Cc2cc(ccc2S(=O)(=O)C2CC2)NC(=O)NCCc2cccc(c2)[C@@H](Nc2ccc3c(N)ncc(F)c3c2)C1=O	17					
CN1Cc2cc(ccc2S(=O)(=O)C2CC2)NC(=O)CCc2cc(ccc2F)[C@@H](Nc2ccc3c(N)ncc(F)c3c2)C1=O				210	26	
C[C@H]1CC(=O)Nc2ccc(S(=O)(=O)C3CC3)c(c2)CN(C)C(=O)[C@H](Nc2ccc3c(N)ncc(F)c3c2)c2ccc(OCC(F)F)c1c2		14	74	67	23	Ki (Kallikrein-1): 23 nM; Ki [8]: 5700 nM
CN1Cc2cc(ccc2S(=O)(=O)C2CC2)NC(=O)N(CC2CC2)CCc2cccc(c2)C(Nc2ccc3c(N)ncc(F)c3c2)C1=O (racemic)	59	5	12			
CN1Cc2cc(ccc2S(=O)(=O)C2CC2)NC(=O)CCc2cccc(c2)[C@@H](Nc2ccc3c(N)ncc(F)c3c2)C1=O		13	33	260	10	Papp [5]: 12 ×10⁻⁶ cm/s; Papp [9]: 6.7 ×10⁻⁶ cm/s; bioavailability [6]: 3.7%
COc1ccc2cc1[C@@H](C)CN(C)C(=O)Nc1ccc(S(=O)(=O)C3CC3)c(c1)CN(C)C(=O)[C@@H]2Nc1ccc2c(N)ncc(F)c2c1	< 5	4	4	3.8		
CN1Cc2cc(ccc2S(=O)(=O)C2CC2)NC(=O)N(CC2CCC2)CCc2cccc(c2)C(Nc2ccc3c(N)ncc(F)c3c2)C1=O (racemic)	150					
COc1cc2cc(c1)[C@@H](Nc1ccc3c(N)ncc(F)c3c1)C(=O)N(C)Cc1cc(ccc1S(=O)(=O)C1CC1)NC(=O)CC2		15	46	290	14	Papp [5]: 29 ×10⁻⁶ cm/s; Papp [9]: 1.5 ×10⁻⁶ cm/s
CN1Cc2cc(ccc2S(=O)(=O)C2CC2)NC(=O)CCc2cc(ccc2O)[C@@H](Nc2ccc3c(N)ncc(F)c3c2)C1=O				92	14	
CN1Cc2cc(ccc2S(=O)(=O)C2CC2)NC(=O)CCc2cc(ccc2OCC2CC2)[C@@H](Nc2ccc3c(N)ncc(F)c3c2)C1=O		23	23	26	29	
CN1Cc2cc(ccc2S(=O)(=O)C2CC2)NC(=O)CCc2cc(ccc2OCC(F)F)[C@@H](Nc2ccc3c(N)ncc(F)c3c2)C1=O		32	64	27	15	Ki (Kallikrein-1): 140 nM; Papp [9]: 8.8 ×10⁻⁶ cm/s; Ki [8]: 1200 nM
